The values that follow come from PMC5817033 (Nuclear medicine and biology, 2017).

For data set [1] the following is noted: rats, 1 h post injection; cited from earlier work.
Data set [2] is described as follows: Ex-vivo biodistribution of ^18F-1 co-injected with ^131I-OIH in normal rats. On the set-up: species or system Sprague-Dawley rats. Particulars: mean ± SD.
For data set [3] the following is noted: rat plasma, ultrafiltration, mean of duplicate.
For data set [4] the following is noted: pH 7, room temperature, over 23 hours after labeling.
For data set [5] the following is noted: rat blood, mean of duplicate.
The conditions of data set [6]: rat urine collected for 10 min after i.v. injection.
For data set [7] the following is noted: cited from earlier work.
For data set [8] the following is noted: cited from earlier work. This is another data set of the same source.
For data set [9] the following is noted: normal rats, mean ± SD, cited from earlier work.
Data set [10] in a line: Thermal stability of labeling precursor by HPLC. Particulars: 110 °C for 1 hour. It counts as physicochemical. The method, boiled down: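 Tosylate labeling precursor heated at 110 °C for 1 hour. Stability is judged by comparing its HPLC chromatograms before and after heating.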

Several values for one entry are separate records, joined by “and”; a condition that tells them apart may be missing. Equal values may be shown once. Read-outs that look alike come from different tables or passages of the source.

As for `O=C(O)CNC(=O)c1ccc([18F])cc1` [^18F-PFH, p-^18F-fluorohippuran], in [1], the Activity in blood is ~ 0.3 %ID and the Activity in urine is reported as ~ 81 % ID.
For the compound `O=C([O-])CN(CC[18F])CC(=O)[O-].[C-]#[O+].[C-]#[O+].[C-]#[O+].[Re+]` [^18F-1, rhenium-tricarbonyl-N-(2-[^18F]fluoroethyl)iminodiacetic acid], the “%Urine: urine activity as a percentage of ^131I-OIH (^18F/^131I-OIH ratio)” value in data set [2] (10 min) is 92% and 92 ± 14%. Further, in [2] (10 min after i.v. injection), the Blood activity is listed as 5.2 ± 0.7 %ID; the Bone uptake was 0.08 ± 0.01 %ID/g; the “Bowel activity (intestines and stomach)” value came to 2.1 ± 1.7 %ID; the Heart activity stood at 0.1 ± 0.0 %ID. In data set [2] (10 min after i.v. injection), this compound registered a Kidney activity of 9.4 ± 2.0 %ID, a Liver activity of 5.6 ± 0.3 %ID, a Lung activity of 0.4 ± 0.1 %ID and a Spleen activity of 0.1 ± 0.0 %ID. Further, the Urine activity in [2] (10 min after i.v. injection) turned out to be 49.3 ± 3.7 %ID. For the same compound, the “%Urine: urine activity as a percentage of ^131I-OIH (^18F/^131I-OIH ratio)” value in data set [2] (60 min) was 95% and 95 ± 5%. In addition, in data set [2] (60 min after i.v. injection), the Blood activity is 0.3 ± 0.1 %ID; the “Bowel activity (intestines and stomach)” value came out at 3.9 ± 2.0 %ID; the Heart activity is recorded as 0.0 ± 0.0 %ID; the Kidney activity is on record as 1.0 ± 0.7 %ID. In data set [2] (60 min after i.v. injection), this compound yielded a Liver activity of 0.4 ± 0.1 %ID, a Lung activity of 0.1 ± 0.1 %ID, a Spleen activity of 0.0 ± 0.0 %ID and a Urine activity of 80.5 ± 4.4 %ID. Further, in data set [3], the “Plasma protein binding (PPB)” value is 87%. The “In vitro stability of formulated solution (HPLC)” value in data set [4] was “No measurable decomposition”. Further, the “Erythrocyte uptake (RCB)” value in data set [5] was found to be 21%. Also, in data set [6], the “In vivo stability: HPLC analysis of urine for metabolites” value was “only the intact parent compound”.
Consider `O=C(O)CNC(=O)c1ccccc1[131I]` [OIH, ^131I-orthoidodohippurate], for which the Plasma protein binding in [7] is 44%. Besides, in data set [2] (10 min after i.v. injection), the Blood activity is 4.5 ± 0.4 %ID; the “Bowel activity (intestines and stomach)” value is recorded as 1.3 ± 0.6 %ID; the Heart activity stood at 0.1 ± 0.0 %ID; the Kidney activity came to 5.2 ± 1.6 %ID. In data set [2] (10 min after i.v. injection), this compound yielded a Liver activity of 2.8 ± 0.6 %ID, a Lung activity of 0.3 ± 0.1 %ID, a Spleen activity of 0.1 ± 0.0 %ID and a Urine activity of 54.4 ± 6.9 %ID. In data set [2] (60 min after i.v. injection), the Blood activity was determined as 0.8 ± 0.1 %ID; the “Bowel activity (intestines and stomach)” value is recorded as 1.1 ± 0.2 %ID; the Heart activity was 0.0 ± 0.0 %ID; the Kidney activity worked out at 1.0 ± 0.8 %ID. In addition, in data set [2] (60 min after i.v. injection), the Liver activity was determined as 0.6 ± 0.1 %ID, the Lung activity is on record as 0.1 ± 0.1 %ID, the Spleen activity worked out at 0.0 ± 0.0 %ID and the Urine activity amounted to 84.8 ± 3.8 %ID. Also, the Red cell uptake in data set [8] is listed as 35%. Besides, in data set [9] (10 min after injection), the Blood activity was 5.8 ± 1.0 %ID; the “Bowel activity (intestines and stomach)” value was 1.8 ± 0.2 %ID; the Heart activity is given as 0.2 ± 0.0 %ID; the Kidney activity is reported as 4.8 ± 0.8 %ID. Also, in data set [9] (10 min after injection), the Liver activity is 3.0 ± 0.9 %ID, the Lung activity was 0.4 ± 0.1 %ID, the Spleen activity is reported as 0.1± 0.0 %ID and the Urine activity is 54.2 ± 9.2 %ID. In data set [9] (60 min after injection), the Blood activity is on record as 0.5 ± 0.4 %ID; the “Bowel activity (intestines and stomach)” value is 1.2 ± 0.5 %ID; the Heart activity is recorded as 0.1 ± 0.0 %ID; the Kidney activity was 0.5 ± 0.2 %ID. Besides, in data set [9] (60 min after injection), the Liver activity is recorded as 0.5 ± 0.1 %ID, the Lung activity was 0.1 ± 0.1 %ID, the Spleen activity is 0.1 ± 0.1 %ID and the Urine activity is listed as 80.2 ± 5.3 %ID.
As for “^99mTc(CO)3(2-fluoroethyl)iminodiacetic acid [^99mTc-1]”, in data set [8] (rats), the Erythrocyte uptake is reported as 20%. The “%Urine: urine activity as a percentage of ^131I-OIH (^99mTc/^131I-OIH ratio)” value in data set [9] (10 min) is given as 100 ± 4%. Further, in [9] (10 min after injection), the Blood activity is on record as 5.1 ± 0.9 %ID; the “Bowel activity (intestines and stomach)” value is given as 2.9 ± 0.5 %ID; the Heart activity was 0.1 ± 0.0 %ID; the Kidney activity is given as 6.6 ± 2.1 %ID. Besides, in data set [9] (10 min after injection), the Liver activity was 5.9 ± 0.8 %ID, the Lung activity is recorded as 0.4 ± 0.2 %ID, the Spleen activity is listed as 0.1 ± 0.0 %ID and the Urine activity was 54.1 ± 7.2 %ID. Besides, in data set [9] (60 min), the “%Urine: urine activity as a percentage of ^131I-OIH (^99mTc/^131I-OIH ratio)” value is given as 99 ± 2%. Moreover, in data set [9] (60 min after injection), the Blood activity was 0.3 %ID and 0.3 ± 0.1 %ID; the “Bowel activity (intestines and stomach)” value is 2.9 ± 1.4 %ID; the Heart activity is 0.0 ± 0.0 %ID; the Kidney activity was 0.7 ± 0.2 %ID. Also, in [9] (60 min after injection), the Liver activity is given as 0.8 ± 0.1 %ID, the Lung activity is 0.1 ± 0.1 %ID, the Spleen activity is reported as 0.1 ± 0.2 %ID and the Urine activity was 79.2 ± 6.4 %ID.
“rhenium-tricarbonyl-N-(2-(4-methylbenzenesulphonate)ethyl))iminodiacetic acid [Re-OTs]”: the “Stability on heating (HPLC)” value in data set [10] is “stable”.
